From ChEMBL document CHEMBL1156656, “HIV-1 ribonuclease H inhibitory phenolic glycosides from Eugenia hyemalis” (J Nat Prod, 2008)
Calls of active or inactive are those of the source. The rule behind the calls is not given here.

Key:
Escherichia coli = experiment: Inhibition of Escherichia coli RNase H by FRET assay
[1] = Inhibition of HIV2 RNase H by FRET assay; design: species or system Human immunodeficiency virus 2
Summary of the method: (§1)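 RNase H enzymes (HIV-1, HIV-2, human) assayed by high-throughput fluorescence resonance energy transfer (FRET) cleavage assay; extracts run in presence of 1% bovine serum albumin.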

[2] = Inhibition of HIV1 RNase H by FRET assay; design: species or system Human immunodeficiency virus 1; summary of the method: as §1
[3] = system: Human immunodeficiency virus; experiment: Antiviral activity against HIV-RF in human CEM-SS cells assessed as cytopathogenicity at 20 ug/ml; format: functional, organism-based
Summary of the method: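 Human CEM-SS T cells infected with HIV-1 strain RF; XTT-based cell viability read-out of protection from viral cytopathic effect; highest dose tested 20 μg/mL.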

[4] = Inhibition of human RNase H by FRET assay; summary of the method: as §1

## O=C(O[C@H]1[C@H](O)[C@@H](O)[C@H](Oc2ccc(O)cc2)O[C@@H]1CO)c1cc(O)c(O)c(O)c1
Escherichia coli
  Activity: inactive
[1]
  IC50: > 23.5 µM
[2]
  IC50: > 23.5 µM
[3]
  Activity: inactive
[4]
  IC50: > 23.5 µM

## O=C(OC[C@H]1O[C@@H](Oc2ccc(O)cc2)[C@H](OC(=O)c2cc(O)c(O)c(O)c2)[C@@H](OC(=O)c2cc(O)c(O)c(O)c2)[C@@H]1O)c1cc(O)c(O)c(O)c1 [HYEMALOSIDE A]
Escherichia coli
  Activity: inactive
[1]
  IC50: 0.58 µM
[2]
  IC50: 1.46 µM
[4]
  IC50: 0.18 µM

## O=C(OC[C@H]1O[C@@H](Oc2ccc(O)cc2)[C@H](OC(=O)c2cc(O)c(O)c(O)c2)[C@@H](O)[C@@H]1O)c1cc(O)c(O)c(O)c1
Escherichia coli
  Activity: inactive
[1]
  IC50: 0.28 µM
[2]
  IC50: 5.05 µM
[4]
  IC50: 0.55 µM

## O=C(OC[C@H]1O[C@@H](Oc2ccc(O)cc2)[C@H](OC(=O)c2cc(O)c(O)c(O)c2)[C@@H](O)[C@@H]1O)c1ccc(O)cc1 [HYEMALOSIDE B]
Escherichia coli
  Activity: inactive
[1]
  IC50: 3.32 µM
[2]
  IC50: > 18.3 µM
[4]
  IC50: 2.44 µM

## C[C@H]1O[C@H](Oc2c(-c3ccc(O)cc3)oc3cc(O)cc(O)c3c2=O)[C@@H](OC(=O)c2cc(O)c(O)c(O)c2)[C@@H](O)[C@H]1O
Escherichia coli
  Activity: inactive
[1]
  IC50: 3.38 µM
[2]
  IC50: > 17.1 µM
[4]
  IC50: 3.03 µM

## O=C(O[C@@H]1[C@@H](OC(=O)c2cc(O)c(O)c(O)c2)[C@H](Oc2ccc(O)cc2)O[C@@H]2COC(=O)c3cc(O)c(O)c(O)c3-c3c(cc(O)c(O)c3O)C(=O)O[C@@H]12)c1cc(O)c(O)c(O)c1 [HYEMALOSIDE C]
Escherichia coli
  Activity: inactive
[1]
  IC50: 0.84 µM
[2]
  IC50: 1.19 µM
[4]
  IC50: 0.07 µM

## O=C(O[C@H]1[C@H](Oc2ccc(O)cc2)O[C@H](CO)[C@@H](O)[C@@H]1O)c1cc(O)c(O)c(O)c1
Escherichia coli
  Activity: inactive
[1]
  IC50: > 23.5 µM
[2]
  IC50: > 23.5 µM
[4]
  IC50: > 23.5 µM

## O=C(OC[C@H]1O[C@@H](Oc2ccc(O)cc2)[C@H](OC(=O)c2cc(O)c(O)c(O)c2)[C@@H](O)[C@@H]1OC(=O)c1cc(O)c(O)c(O)c1)c1cc(O)c(O)c(O)c1
Escherichia coli
  Activity: inactive
[1]
  IC50: 0.1 µM
[2]
  IC50: 0.68 µM
[4]
  IC50: 0.04 µM

## O=C(OC[C@H]1O[C@@H](OC(=O)c2cc(O)c(O)c(O)c2)[C@H](OC(=O)c2cc(O)c(O)c(O)c2)[C@@H](O)[C@@H]1O)c1cc(O)c(O)c(O)c1
Escherichia coli
  Activity: inactive
[1]
  IC50: 0.28 µM
[2]
  IC50: 10.2 µM
[4]
  IC50: 0.55 µM

## C[C@H]1O[C@H](Oc2c(-c3ccc(O)cc3)oc3cc(O)cc(O)c3c2=O)[C@@H](O)[C@@H](OC(=O)c2cc(O)c(O)c(O)c2)[C@H]1O
Escherichia coli
  Activity: inactive
[1]
  IC50: 9.12 µM
[2]
  IC50: > 17.1 µM
[4]
  IC50: 7.25 µM

## O=C(OC[C@H]1O[C@@H](Oc2c(-c3ccc(O)cc3)oc3cc(O)cc(O)c3c2=O)[C@H](O)[C@@H](O)[C@@H]1O)c1cc(O)c(O)c(O)c1
Escherichia coli
  Activity: inactive
[1]
  IC50: 5.19 µM
[2]
  IC50: > 16.6 µM
[4]
  IC50: 9.5 µM

## C[C@@H]1O[C@@H](Oc2c(-c3ccc(O)c(O)c3)oc3cc(O)cc(O)c3c2=O)[C@H](O)[C@H](O)[C@H]1O [QUERCITRIN]
Escherichia coli
  Activity: inactive
[1]
  IC50: 21.3 µM
[2]
  IC50: > 22.3 µM
[4]
  IC50: 12.5 µM
